Data published in ChEMBL document CHEMBL4229410, “Facile construction of fused benzimidazole-isoquinolinones that induce cell-cycle arrest and apoptosis in colorectal cancer cells” (Bioorg Med Chem, 2018).
Calls of active or inactive are those of the source. No cut-off for these calls is given here.

Key:
HT-29 [1] = experiment: Growth inhibition of human HT-29 cells by MTT assay; type: functional
Outline: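 MTT viability assay: 3×10³ cells/well were pre-incubated for 24 h, then exposed to 0, 12.5, 25, 50, 100 or 200 μM for 12, 24, 48 or 72 h. MTT was added at 0.5 mg/mL final for 4 h, formazan dissolved in DMSO, and absorbance read at 570 nm. GI₅₀ was taken from growth-inhibition curves; mean ± SD of three independent experiments, each in sextuplicate.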

SW-620 = experiment: Cell cycle arrest in human SW620 cells assessed as accumulation at S-phase at 50 uM after 48 hrs by propidium iodide staining based flow cytometry (reference value: 43.72%); type: functional
HT-29 [2] = experiment: Cell cycle arrest in human HT-29 cells assessed as accumulation at G2-phase at 75 uM after 48 hrs by propidium iodide staining based flow cytometry (reference value: 15.45%); type: functional
HT-29 [3] = experiment: Cell cycle arrest in human HT-29 cells assessed as increase in accumulation at G2/M-phase after 48 hrs by propidium iodide staining based flow cytometry; type: functional
HT-29 [4] = experiment: Down regulation of cyclin-B1 expression in human HT-29 cells after 48 hrs by Western blot analysis; type: functional, cell-based
Outline: (§1)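 HT29 or SW620 cells were treated at 0, 25, 50 and 75 μM for 48 h and lysed in RIPA with protease and phosphatase inhibitors. Protein was quantified by BCA. 50 μg lysate was run on 8–15% SDS-PAGE and transferred to PVDF. Blocking was 5% BSA/TBST for 2 h; primary antibodies were applied overnight at 4 °C, then HRP secondary 1 h at room temperature.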

HT-29 [5] = experiment: Upregulation of p53 expression in human HT-29 cells after 48 hrs by Western blot analysis; type: functional, cell-based
HT-29 [6] = experiment: Effect on total mTOR expression in human HT-29 cells up to 75 uM after 48 hrs by Western blot analysis; type: ADME, cell-based; conditions: ht-29, 48 h; outline: as §1
HT-29 [7] = experiment: Inhibition of PI3K/AKT signaling pathway in human HT-29 cells assessed as reduction in mTOR phosphorylation up to 75 uM after 48 hrs by Western blot analysis; type: cell-based
[8] = target: Serine/threonine-protein kinase B-raf (Homo sapiens, UniProt P15056); experiment: Inhibition of human BRAF (S429 to E741 residues) expressed in mammalian expression system assessed as residual activity at 5 uM by KINOMEscan assay relative to control
[9] = target: Casein kinase I isoform gamma-2 (Homo sapiens, UniProt P78368); experiment: Inhibition of full length human CSNK1G2 (M1 to K415 residues) expressed in bacterial expression system assessed as residual activity at 5 uM by KINOMEscan assay relative to control
[10] = target: Dual specificity tyrosine-phosphorylation-regulated kinase 1B (Homo sapiens, UniProt Q9Y463); experiment: Inhibition of full length human DYRK1B (M1 to S629 residues) expressed in bacterial expression system assessed as residual activity at 5 uM by KINOMEscan assay relative to control
[11] = target: Epidermal growth factor receptor (Homo sapiens, UniProt P00533); experiment: Inhibition of partial length human EGFR (R669 to V1011 residues) expressed in bacterial expression system assessed as residual activity at 5 uM by KINOMEscan assay relative to control
[12] = target: Receptor-type tyrosine-protein kinase FLT3 (Homo sapiens) (UniProt P36888); experiment: Inhibition of human FLT3 (V592 to Y969 residues) expressed in bacterial expression system assessed as residual activity at 5 uM by KINOMEscan assay relative to control
[13] = target: Tyrosine-protein kinase JAK2 (Homo sapiens, UniProt O60674); experiment: Inhibition of human JAK2 JH1 catalytic domain (A829 to G1132 residues) expressed in mammalian expression system assessed as residual activity at 5 uM by KINOMEscan assay relative to control
[14] = target: Mitogen-activated protein kinase kinase kinase 4 (Homo sapiens, UniProt Q9Y6R4); experiment: Inhibition of human MAP3K4 (G1319 to E1608 residues) expressed in bacterial expression system assessed as residual activity at 5 uM by KINOMEscan assay relative to control
[15] = target: Platelet-derived growth factor receptor beta (Homo sapiens, UniProt P09619); experiment: Inhibition of human PDGFRB (V582 to Y1009 residues) expressed in bacterial expression system assessed as residual activity at 5 uM by KINOMEscan assay relative to control
[16] = target: Phosphatidylinositol 4-phosphate 3-kinase C2 domain-containing subunit beta (Homo sapiens, UniProt O00750); experiment: Inhibition of human PIK3C2B (M1 to L1634 residues) expressed in mammalian expression system assessed as residual activity at 5 uM by KINOMEscan assay relative to control
[17] = target: RAF proto-oncogene serine/threonine-protein kinase (Homo sapiens, UniProt P04049); experiment: Inhibition of human RAF1 (I330 to T640 residues) expressed in bacterial expression system assessed as residual activity at 5 uM by KINOMEscan assay relative to control
[18] = target: RAC-alpha serine/threonine-protein kinase (Homo sapiens, UniProt P31749); experiment: Binding affinity to human AKT1 expressed in bacterial expression system by KINOMEscan assay
[19] = target: Cyclin-dependent kinase 9 (Homo sapiens, UniProt P50750); experiment: Binding affinity to full length human CDK9 (M1 to F372 residues) expressed in bacterial expression system by KINOMEscan assay
[20] = target: Tyrosine-protein kinase JAK3 (Homo sapiens, UniProt P52333); experiment: Binding affinity to human JAK3 JH1 catalytic domain (I781 to S1124 residues) expressed in mammalian expression system by KINOMEscan assay
[21] = target: Mitogen-activated protein kinase 10 (Homo sapiens, UniProt P53779); experiment: Binding affinity to human JNK3 (V28 to Q422 residues) expressed in mammalian expression system by KINOMEscan assay
[22] = target: Mast/stem cell growth factor receptor Kit (Homo sapiens, UniProt P10721); experiment: Binding affinity to human KIT (I571 to D952 residues) expressed in bacterial expression system by KINOMEscan assay
[23] = target: Serine/threonine-protein kinase STK11 (Homo sapiens, UniProt Q15831); experiment: Binding affinity to full length human LKB1 (M1 to Q433 residues) expressed in bacterial expression system by KINOMEscan assay
[24] = target: MAP/microtubule affinity-regulating kinase 3 (Homo sapiens, UniProt P27448); experiment: Binding affinity to full length human MARK3 (M1 to L729 residues) expressed in bacterial expression system by KINOMEscan assay
[25] = target: Serine/threonine-protein kinase PLK4 (Homo sapiens, UniProt O00444); experiment: Binding affinity to partial length human PLK4 (M1 to S273 residues) expressed in mammalian expression system by KINOMEscan assay
[26] = target: Non-receptor tyrosine-protein kinase TYK2 (Homo sapiens, UniProt P29597); experiment: Binding affinity to human TYK2 JH1 catalytic domain (V877 to C1187 residues) expressed in mammalian expression system by KINOMEscan assay
[27] = target: Serine/threonine-protein kinase ULK2 (Homo sapiens, UniProt Q8IYT8); experiment: Binding affinity to human ULK2 (M1 to S301 residues) expressed in mammalian expression system by KINOMEscan assay

Chain of Casein kinase I isoform gamma-2 (P78368 whole entry, looked up, the tested form may be a part, canonical isoform): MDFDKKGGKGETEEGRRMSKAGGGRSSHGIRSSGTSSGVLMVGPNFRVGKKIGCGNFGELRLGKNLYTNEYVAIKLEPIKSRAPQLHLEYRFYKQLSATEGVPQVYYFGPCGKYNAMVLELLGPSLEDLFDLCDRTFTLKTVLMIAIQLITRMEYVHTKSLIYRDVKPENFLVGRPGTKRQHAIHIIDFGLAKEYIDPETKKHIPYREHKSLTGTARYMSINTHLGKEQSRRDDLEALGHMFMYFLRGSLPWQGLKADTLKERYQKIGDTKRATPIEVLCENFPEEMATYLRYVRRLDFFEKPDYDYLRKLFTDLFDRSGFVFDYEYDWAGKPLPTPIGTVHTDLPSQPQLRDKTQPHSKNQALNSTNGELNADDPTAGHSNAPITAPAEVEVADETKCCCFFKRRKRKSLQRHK
Chain of Dual specificity tyrosine-phosphorylation-regulated kinase 1B (Q9Y463 whole entry, looked up, the tested form may be a part): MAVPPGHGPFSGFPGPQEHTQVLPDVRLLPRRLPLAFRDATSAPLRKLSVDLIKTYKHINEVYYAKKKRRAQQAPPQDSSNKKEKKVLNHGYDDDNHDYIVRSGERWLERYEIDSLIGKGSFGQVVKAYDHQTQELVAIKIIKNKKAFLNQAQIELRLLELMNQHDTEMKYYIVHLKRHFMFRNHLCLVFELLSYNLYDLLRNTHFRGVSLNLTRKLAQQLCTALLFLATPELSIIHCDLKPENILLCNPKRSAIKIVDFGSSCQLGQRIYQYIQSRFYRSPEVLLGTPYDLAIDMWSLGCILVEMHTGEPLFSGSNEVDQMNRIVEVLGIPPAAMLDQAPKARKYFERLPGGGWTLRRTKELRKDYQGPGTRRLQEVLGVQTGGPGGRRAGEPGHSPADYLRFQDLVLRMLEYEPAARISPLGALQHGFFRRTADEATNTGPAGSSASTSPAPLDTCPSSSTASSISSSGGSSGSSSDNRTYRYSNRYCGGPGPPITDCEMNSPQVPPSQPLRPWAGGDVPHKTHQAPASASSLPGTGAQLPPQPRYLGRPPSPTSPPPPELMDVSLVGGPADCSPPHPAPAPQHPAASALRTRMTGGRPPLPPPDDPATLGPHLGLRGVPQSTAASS
Chain of Mitogen-activated protein kinase kinase kinase 4 (Q9Y6R4 whole entry, the tested form may be a part): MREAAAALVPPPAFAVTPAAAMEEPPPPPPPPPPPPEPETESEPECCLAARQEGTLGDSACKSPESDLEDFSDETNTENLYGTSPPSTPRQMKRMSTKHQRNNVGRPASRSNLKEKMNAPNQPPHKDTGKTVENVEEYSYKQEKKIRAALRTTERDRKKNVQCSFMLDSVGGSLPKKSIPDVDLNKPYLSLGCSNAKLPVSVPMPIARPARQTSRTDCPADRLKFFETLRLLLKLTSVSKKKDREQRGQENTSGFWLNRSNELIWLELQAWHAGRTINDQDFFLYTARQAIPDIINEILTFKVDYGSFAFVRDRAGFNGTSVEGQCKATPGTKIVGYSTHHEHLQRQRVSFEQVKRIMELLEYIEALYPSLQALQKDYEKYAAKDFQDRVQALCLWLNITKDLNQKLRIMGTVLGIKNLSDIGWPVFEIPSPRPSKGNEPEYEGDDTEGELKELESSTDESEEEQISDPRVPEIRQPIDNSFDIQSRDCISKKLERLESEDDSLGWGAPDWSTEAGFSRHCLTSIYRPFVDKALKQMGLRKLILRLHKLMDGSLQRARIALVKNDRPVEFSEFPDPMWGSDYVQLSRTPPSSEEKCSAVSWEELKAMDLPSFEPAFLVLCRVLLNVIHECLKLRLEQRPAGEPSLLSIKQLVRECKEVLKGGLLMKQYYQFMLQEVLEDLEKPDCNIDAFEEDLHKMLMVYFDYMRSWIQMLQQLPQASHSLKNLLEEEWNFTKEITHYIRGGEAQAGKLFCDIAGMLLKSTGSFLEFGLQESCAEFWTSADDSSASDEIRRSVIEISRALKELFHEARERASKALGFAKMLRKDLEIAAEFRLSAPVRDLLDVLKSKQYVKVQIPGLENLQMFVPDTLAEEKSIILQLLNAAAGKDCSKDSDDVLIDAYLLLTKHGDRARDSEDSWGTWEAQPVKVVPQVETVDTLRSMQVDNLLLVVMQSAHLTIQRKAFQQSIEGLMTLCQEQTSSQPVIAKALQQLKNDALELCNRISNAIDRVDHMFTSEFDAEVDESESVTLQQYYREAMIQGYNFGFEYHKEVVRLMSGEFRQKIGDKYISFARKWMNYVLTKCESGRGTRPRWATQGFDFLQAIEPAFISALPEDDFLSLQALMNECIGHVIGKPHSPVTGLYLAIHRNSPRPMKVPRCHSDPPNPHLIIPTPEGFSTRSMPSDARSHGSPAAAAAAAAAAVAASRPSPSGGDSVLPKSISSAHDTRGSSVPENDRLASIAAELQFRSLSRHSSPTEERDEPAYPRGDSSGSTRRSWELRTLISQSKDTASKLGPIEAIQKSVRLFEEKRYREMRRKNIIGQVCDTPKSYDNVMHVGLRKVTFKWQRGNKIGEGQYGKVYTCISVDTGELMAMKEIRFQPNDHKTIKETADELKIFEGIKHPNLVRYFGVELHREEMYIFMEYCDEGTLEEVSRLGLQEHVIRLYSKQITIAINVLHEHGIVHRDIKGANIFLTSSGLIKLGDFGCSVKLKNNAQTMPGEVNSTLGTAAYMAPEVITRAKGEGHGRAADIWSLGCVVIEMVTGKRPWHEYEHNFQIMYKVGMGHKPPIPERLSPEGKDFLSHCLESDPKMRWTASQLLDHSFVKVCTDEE
Chain of RAF proto-oncogene serine/threonine-protein kinase (P04049 whole entry, the tested form may be a part): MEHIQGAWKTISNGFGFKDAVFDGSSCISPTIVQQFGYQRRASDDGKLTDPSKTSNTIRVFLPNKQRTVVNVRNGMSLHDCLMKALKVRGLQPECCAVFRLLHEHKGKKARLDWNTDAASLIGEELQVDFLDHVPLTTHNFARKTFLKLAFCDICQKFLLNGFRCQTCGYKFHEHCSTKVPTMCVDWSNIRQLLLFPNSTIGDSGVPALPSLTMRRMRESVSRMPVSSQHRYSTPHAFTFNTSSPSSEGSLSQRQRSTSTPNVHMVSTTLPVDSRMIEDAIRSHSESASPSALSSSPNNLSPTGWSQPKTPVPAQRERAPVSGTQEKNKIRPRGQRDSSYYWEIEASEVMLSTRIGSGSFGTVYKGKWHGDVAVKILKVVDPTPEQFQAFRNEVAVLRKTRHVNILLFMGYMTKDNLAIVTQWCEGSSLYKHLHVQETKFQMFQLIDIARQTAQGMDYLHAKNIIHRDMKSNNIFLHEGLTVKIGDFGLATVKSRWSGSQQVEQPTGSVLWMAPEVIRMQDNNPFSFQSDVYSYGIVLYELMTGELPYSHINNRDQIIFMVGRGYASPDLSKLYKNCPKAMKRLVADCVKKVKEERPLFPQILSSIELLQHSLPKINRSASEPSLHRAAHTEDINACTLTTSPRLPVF
Chain of Tyrosine-protein kinase JAK3 (P52333 whole entry, the tested form may be a part): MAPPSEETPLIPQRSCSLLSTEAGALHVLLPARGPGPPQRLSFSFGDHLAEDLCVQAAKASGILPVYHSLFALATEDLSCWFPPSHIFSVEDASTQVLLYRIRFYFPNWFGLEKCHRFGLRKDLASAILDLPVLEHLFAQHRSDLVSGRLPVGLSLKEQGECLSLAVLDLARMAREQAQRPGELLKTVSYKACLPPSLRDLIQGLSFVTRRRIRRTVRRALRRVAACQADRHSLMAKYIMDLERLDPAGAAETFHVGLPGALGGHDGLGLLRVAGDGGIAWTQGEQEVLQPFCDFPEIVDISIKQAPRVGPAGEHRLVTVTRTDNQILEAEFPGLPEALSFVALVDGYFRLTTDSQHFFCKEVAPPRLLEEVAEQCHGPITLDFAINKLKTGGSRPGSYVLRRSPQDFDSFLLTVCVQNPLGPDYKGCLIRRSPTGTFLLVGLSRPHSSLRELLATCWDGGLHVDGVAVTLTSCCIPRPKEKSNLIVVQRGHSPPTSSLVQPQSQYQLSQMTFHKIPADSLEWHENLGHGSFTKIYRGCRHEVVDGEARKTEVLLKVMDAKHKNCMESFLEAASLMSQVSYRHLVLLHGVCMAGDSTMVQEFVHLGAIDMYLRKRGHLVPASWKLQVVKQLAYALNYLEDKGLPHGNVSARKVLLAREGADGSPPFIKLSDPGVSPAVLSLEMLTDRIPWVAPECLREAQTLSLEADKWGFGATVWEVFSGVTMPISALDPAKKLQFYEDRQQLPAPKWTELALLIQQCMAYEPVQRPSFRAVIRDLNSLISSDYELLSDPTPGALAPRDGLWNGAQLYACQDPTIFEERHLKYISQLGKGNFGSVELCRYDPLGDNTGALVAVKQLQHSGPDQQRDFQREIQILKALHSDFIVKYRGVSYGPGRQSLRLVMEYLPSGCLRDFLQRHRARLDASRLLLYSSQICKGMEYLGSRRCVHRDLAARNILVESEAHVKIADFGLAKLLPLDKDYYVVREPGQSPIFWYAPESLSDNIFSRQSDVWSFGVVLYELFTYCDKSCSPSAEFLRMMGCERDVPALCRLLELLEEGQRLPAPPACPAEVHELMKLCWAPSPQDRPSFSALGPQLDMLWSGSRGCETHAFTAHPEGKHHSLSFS
Chain of Mitogen-activated protein kinase 10 (P53779 whole entry, the tested form may be a part): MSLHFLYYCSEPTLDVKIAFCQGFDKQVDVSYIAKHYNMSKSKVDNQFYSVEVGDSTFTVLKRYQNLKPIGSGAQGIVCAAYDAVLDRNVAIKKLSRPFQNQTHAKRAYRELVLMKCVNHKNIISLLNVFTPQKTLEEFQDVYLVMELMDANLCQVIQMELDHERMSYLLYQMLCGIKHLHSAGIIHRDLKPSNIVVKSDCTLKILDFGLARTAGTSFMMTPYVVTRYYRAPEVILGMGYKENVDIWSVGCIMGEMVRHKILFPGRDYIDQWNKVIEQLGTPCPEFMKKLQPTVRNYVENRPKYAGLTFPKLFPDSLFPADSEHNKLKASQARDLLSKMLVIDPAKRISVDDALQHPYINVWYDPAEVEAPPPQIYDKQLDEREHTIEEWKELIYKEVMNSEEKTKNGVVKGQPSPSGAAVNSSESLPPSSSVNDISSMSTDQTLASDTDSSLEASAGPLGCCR

**Q.** With `CC(C)CN(C(=O)c1cccnc1)c1c2ccccc2c(=O)n2c1[nH]c1ccccc12` as the compound, how does the GI50 (HT-29 [1]) read?
**A.** 24.1 µM

**Q.** What about the Activity (SW-620) of the same compound?
**A.** 32.39%

**Q.** What about the Activity (HT-29 [2]) of the same compound?
**A.** 21.78%

**Q.** And the Activity (HT-29 [3])?
**A.** Dose-dependent effect

**Q.** What about the Activity (HT-29 [4]) of the same compound?
**A.** Dose-dependent effect

**Q.** What about the Activity (HT-29 [5]) of the same compound?
**A.** Dose-dependent effect

**Q.** What about the Activity (HT-29 [6]) of the same compound?
**A.** Non-Toxic

**Q.** And the inhibition (HT-29 [7])?
**A.** Active

**Q.** And the Activity [8]?
**A.** 82%

**Q.** And the Activity [9]?
**A.** 76%

**Q.** What about the Activity [10] of the same compound?
**A.** 95%

**Q.** And the Activity [11]?
**A.** 100%

**Q.** What about the Activity [12] of the same compound?
**A.** 98%

**Q.** And the Activity [13]?
**A.** 88%

**Q.** What about the Activity [14] of the same compound?
**A.** 91%

**Q.** And the Activity [15]?
**A.** 100%

**Q.** What about the Activity [16] of the same compound?
**A.** 97%

**Q.** And the Activity [17]?
**A.** 89%

**Q.** And the Kd [18]?
**A.** ≥ 5 µM

**Q.** What about the Kd [19] of the same compound?
**A.** ≥ 5 µM

**Q.** What about the Kd [20] of the same compound?
**A.** ≥ 5 µM

**Q.** What about the Kd [21] of the same compound?
**A.** ≥ 5 µM

**Q.** And the Kd [22]?
**A.** ≥ 5 µM

**Q.** And the Kd [23]?
**A.** ≥ 5 µM

**Q.** What about the Kd [24] of the same compound?
**A.** ≥ 5 µM

**Q.** What about the Kd [25] of the same compound?
**A.** ≥ 5 µM

**Q.** And the Kd [26]?
**A.** ≥ 5 µM

**Q.** And the Kd [27]?
**A.** ≥ 5 µM
